In brackets after ≈: the same amount, converted by molar mass. Activity calls are given as the source filed them. The rule behind the calls is not given here.
Columns and labels:
[1] = Inhibition of quorum sensing system in Pseudomonas aeruginosa PAO1 assessed as reduction in 3-oxo-C12-HSL level at 50 ug/ml incubated for 24 hrs by LC-MS/MS method; settings: dose 50.0 µg/ml
Pseudomonas aeruginosa [2] = test: Induction of biofilm eradication in Pseudomonas aeruginosa PAO1 at 6.25 ug/ml by crystal violet staining based assay; format: functional; settings: dose 6.25 µg/ml
In short: (§1)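 PAO1 biofilms grown overnight at 37 °C in LB in 24-well plates, washed with PBS, then fresh LB with compound added and grown overnight again. Washed, methanol-fixed, crystal violet stained, ethanol solubilised, read at OD570. DMSO negative, resveratrol positive control.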

Pseudomonas aeruginosa [3] = test: Induction of biofilm eradication in Pseudomonas aeruginosa PAO1 at 25 ug/ml by crystal violet staining based assay; format: functional; settings: dose 25 µg/ml; in short: as §1
Pseudomonas aeruginosa [4] = test: Inhibition of biofilm formation in Pseudomonas aeruginosa PAO1 at 12.5 ug/ml incubated for 24 hrs crystal violet staining based assay; format: functional
In short: (§2)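 PAO1 grown statically for 24 h in LB ± compound in 24-well plates. Planktonic cells removed; attached cells stained with 0.05% crystal violet, rinsed, dissolved in 95% ethanol, read at OD570. DMSO negative, resveratrol positive control; SD from three independent experiments.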

Pseudomonas aeruginosa [5] = test: Downregulation of pqsR gene expression in Pseudomonas aeruginosa PAO1 assessed as fold decrease at 25 ug/ml by RT-qPCR analysis; format: functional; settings: dose 25 µg/ml
Pseudomonas aeruginosa [6] = test: Downregulation of sodB gene expression in Pseudomonas aeruginosa PAO1 assessed as fold decrease at 25 ug/ml by RT-qPCR analysis; format: functional; settings: dose 25.0 µg/ml
Pseudomonas aeruginosa [7] = test: Anti-virulence effect in Pseudomonas aeruginosa PAO1 assessed as inhibition of pyocyanin production at 6.25 ug/ml; format: functional; design: scale not given: the % may be the effect or the level left; settings: dose 6.25 µg/ml
In short: (§3)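 Overnight PAO1 culture in LB at 37 °C, diluted to OD600 0.05 and subcultured 5–7 h to mid-log phase, then re-diluted to OD600 0.05. Grown 18 h at 37 °C and 200 rpm with compound (6.25, 12.5, 25 μg mL−1) or DMSO. Supernatant extracted into chloroform, back-extracted into 0.2 M HCl, read at 520 nm.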

HEK-293T = test: Cytotoxicity against human HEK293T cells by CCK8 assay; format: functional, cell-based
In short: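 HEK293T cell viability by CCK-8; IC50 determined.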

[8] = Inhibition of quorum sensing system in Chromobacterium violaceum CV026
In short: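 Plate screen. CV026 grown overnight in LB with 50 μg ml−1 kanamycin; 15 μl seeded into 15 ml LB agar (1.0% agarose) containing 20 μM C4-HSL. PAO1 plates run in parallel. Test colonies inoculated by toothpick, incubated overnight at 37 °C. Ring of colourless viable cells around the colony scored as inhibition.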

Pseudomonas aeruginosa [9] = test: Inhibition of biofilm formation in Pseudomonas aeruginosa PAO1 assessed as reduction in biofilm by measuring scattered appearance at 25 ug/ml incubated for 24 hrs by scanning electron microscopic assay; format: functional, organism-based; settings: dose 25.0 µg/ml
In short: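 PAO1 biofilms on coverslips treated with compound at 6.25, 12.5 or 25 μg mL−1 or DMSO. Coverslips PBS-washed, fixed in 2.5% glutaraldehyde, ethanol-dehydrated, freeze-dried, gold-coated and imaged by SEM.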

[10] = Inhibition of quorum sensing system in Pseudomonas aeruginosa PAO1 assessed as reduction in C4-HSL level at 6.25 to 25 ug/ml incubated for 24 hrs by LC-MS/MS method; settings: dose 6.25-25 µg/ml
Pseudomonas aeruginosa [11] = test: Anti-virulence effect in Pseudomonas aeruginosa PAO1 assessed as inhibition of EPS production at 25 ug/ml; format: functional; design: scale not given: the % may be the effect or the level left; settings: dose 25 µg/ml
In short: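 PAO1 grown with compound (6.25–25 μg mL−1) in 24-well plates for 24 h at 37 °C and 180 rpm; DMSO and RSV (25 μg mL−1) as controls. Biofilms washed with water, then treated with 0.9% NaCl, 5% phenol and 0.2% hydrazine sulfate. Held 1 h in the dark, read at OD490. Three independent experiments.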

Pseudomonas aeruginosa [12] = test: Downregulation of rhlI gene expression in Pseudomonas aeruginosa PAO1 assessed as fold decrease at 25 ug/ml by RT-qPCR analysis; format: functional; settings: dose 25 µg/ml
[13] = Inhibition of quorum sensing system in Pseudomonas aeruginosa PAO1 assessed as reduction in 3-oxo-C12-HSL level at 6.25 to 25 ug/ml incubated for 24 hrs by LC-MS/MS method; settings: dose 6.25-25 µg/ml
[14] = Inhibition of quorum sensing system in Pseudomonas aeruginosa PAO1 assessed as reduction in C4-HSL level at 50 ug/ml incubated for 24 hrs by LC-MS/MS method; settings: dose 50.0 µg/ml
[15] = Inhibition of quorum sensing system in Pseudomonas aeruginosa PAO1 assessed as reduction in C4-HSL level at 25 ug/ml incubated for 24 hrs by LC-MS/MS method; settings: dose 25.0 µg/ml
Pseudomonas aeruginosa [16] = test: Anti-virulence effect in Pseudomonas aeruginosa PAO1 assessed as inhibition of pyocyanin production at 25 ug/ml; format: functional; design: scale not given: the % may be the effect or the level left; settings: dose 25 µg/ml; in short: as §3
Pseudomonas aeruginosa [17] = test: Anti-virulence effect in Pseudomonas aeruginosa PAO1 assessed as decrease in protease level at 25 ug/ml; format: functional; design: scale not given: the % may be the effect or the level left; settings: dose 25 µg/ml
In short: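 Overnight PAO1 culture diluted 1:100 into LB with compound (6.25–25 μg mL−1), grown at 37 °C and 180 rpm; DMSO and RSV (25 μg mL−1) as controls. Culture supernatant mixed with 2% azocasein in 1 M Tris–HCl pH 8.0 for 15 min at 37 °C. Reaction stopped with 10% TCA, centrifuged, NaOH added, read at OD440.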

Pseudomonas aeruginosa [18] = test: Anti-virulence effect in Pseudomonas aeruginosa PAO1 assessed as inhibition of pyocyanin production at 12.5 ug/ml; format: functional; design: scale not given: the % may be the effect or the level left; settings: dose 12.5 µg/ml; in short: as §3
[19] = Cytotoxicity against MEF at 100 to 1024 ug/ml; format: toxicity, cell-based; settings: mouse, dose 100-1024 µg/ml
Pseudomonas aeruginosa [20] = test: Downregulation of sucD gene expression in Pseudomonas aeruginosa PAO1 assessed as fold decrease at 25 ug/ml by RT-qPCR analysis; format: functional; settings: dose 25 µg/ml
Pseudomonas aeruginosa [21] = test: Downregulation of lasR gene expression in Pseudomonas aeruginosa PAO1 assessed as fold decrease at 25 ug/ml by RT-qPCR analysis; format: functional; settings: dose 25 µg/ml
Pseudomonas aeruginosa [22] = test: Downregulation of lasI gene expression in Pseudomonas aeruginosa PAO1 assessed as fold decrease at 25 ug/ml by RT-qPCR analysis; format: functional; settings: dose 25 µg/ml
Pseudomonas aeruginosa [23] = test: Induction of biofilm eradication in Pseudomonas aeruginosa PAO1 at 12.5 ug/ml by crystal violet staining based assay; format: functional; settings: dose 12.5 µg/ml; in short: as §1
Pseudomonas aeruginosa [24] = test: Antibacterial activity against Pseudomonas aeruginosa PAO1 by serial dilution method; format: functional
In short: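 PAO1 in LB, 37 °C. MIC by CLSI 2-fold serial dilution in Mueller–Hinton broth, inoculum 1–5 × 10^5 CFU mL−1, DMSO stocks. Growth curves: overnight culture diluted to OD600 = 0.05, subcultured to mid-log, rediluted to OD600 = 0.05, 3 mL with compound; OD620 read at 1, 3, 5, 7, 9, 11 and 24 h at 37 °C; DMSO negative control.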

Erythrocyte = test: Cytotoxicity against mouse RBC at 100 to 1024 ug/ml; format: toxicity, cell-based; settings: dose 100-1024 µg/ml
Pseudomonas aeruginosa [25] = test: Inhibition of biofilm formation in Pseudomonas aeruginosa PAO1 at 25 ug/ml incubated for 24 hrs crystal violet staining based assay; format: functional; in short: as §2

For Cc1cccc(C#N)c1Cc1c[nH]c2ccccc12, the inhibition [1] was 41%, the Activity (Pseudomonas aeruginosa [2]) was 43% and the Activity (Pseudomonas aeruginosa [3]) was 57%. For the same molecule, the inhibition at 12.5 µg/mL (Pseudomonas aeruginosa [4]) was 53%, the “fold change (FC)” value (Pseudomonas aeruginosa [5]) was 7.41 and the fold change (FC) (Pseudomonas aeruginosa [6]) was 1.82. The Activity (Pseudomonas aeruginosa [7]) was 41%, the IC50 (HEK-293T) was 59 µM and the inhibition [8] was “Active; Showed Higher Activity”. For the same molecule, the inhibition (Pseudomonas aeruginosa [9]) was “Active”, the inhibition [10] was “Active” and the Activity (Pseudomonas aeruginosa [11]) was 37%. For the same molecule, the “fold change (FC)” value (Pseudomonas aeruginosa [12]) was 7.3, the inhibition [13] was “Active” and the inhibition [14] was 19%. It also gave an inhibition [15] of 51%, an Activity (Pseudomonas aeruginosa [16]) of 73% and an Activity (Pseudomonas aeruginosa [17]) of 51%. The Activity (Pseudomonas aeruginosa [18]) was 57%, the Activity [19] was “Toxic” and the “fold change (FC)” value (Pseudomonas aeruginosa [20]) was 5.65. For the same molecule, the “fold change (FC)” value (Pseudomonas aeruginosa [21]) was 4.42, the “fold change (FC)” value (Pseudomonas aeruginosa [22]) was 5 and the Activity (Pseudomonas aeruginosa [23]) was 50%. For the same molecule, the MIC (Pseudomonas aeruginosa [24]) was 96 µg/mL (≈ 390 µM), the Activity (Erythrocyte) was “Toxic” and the inhibition at 25 µg/mL (Pseudomonas aeruginosa [25]) was 70%.
